# From PubChem BioAssay AID1483 (NMMLSC, 2009)
# Some of the results follow. Unmarked numbers belong to inactive results. Activity calls are given as the source filed them.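 The calls were made as follows: active = fluorescence beyond the plate control mean plus 3 SD, with a fluorescence-to-maximum score over 2 (cut at about 25 in these data); inactive = the rest.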
# Experiment: green-channel fluorescence of compounds in CCRF-Adr cells – cell-based, 488/530 nm, flow cytometry, artefact control for ABC transporter inhibitor project, confirmation (AID 1483)
# Settings: compound autofluorescence 488/530 nm, at 6.6 µM, stronger effect = higher value
# Procedure, shortened: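 System: drug-resistant CCRF-Adr cells; quantity: 3 million cells/mL final; probe or stimulus: no JC-1 substrate added, compound fluorescence only; dosing: one dose, 6.6 µM; timing: 10 min rotation at 25 °C; benchmarks: DMSO control wells; detection: flow cytometry, median green fluorescence at 530 ± 20 nm; read-out: compound-treated cell MFI minus DMSO-treated cell MFI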
row,SMILES,fluorescence
1,CCOC(=O)c1sc(NC(=O)CSc2nnc(-c3ccco3)o2)c(C(=O)OCC)c1C,0.61
2,O=C(Cc1c[nH]c2ccccc12)N/N=C/c1cccc(F)c1,4.76
3,CCN1/C(=C/c2ccc3ccc(C)cc3[n+]2CC)Sc2ccccc21,130 (active)
4,CCOCC(=O)Nc1sc2c(c1C(=O)OCC)CCCC2,0.31
5,COc1ccc(-n2c(C)cc(C(=O)COC(=O)c3cc(OC)c(OC)cc3NC(=O)c3cccs3)c2C)cc1,2.26
6,C/C(=N\Nc1ncc(Cl)cc1Cl)c1ccc(S(=O)(=O)NCc2ccco2)cc1,-2.49
7,COc1cccc(NC(=O)c2ccc(Cn3cc([N+](=O)[O-])cn3)o2)c1,5.61
8,Cc1ccc(OCC(O)CN2CCN(CC(O)COc3ccc(C)cc3Cl)CC2)c(Cl)c1 (stereo not drawn),22.4
9,Cc1cccc2cc(CN(Cc3cccs3)C(c3nnnn3C3CCCC3)C(C)C)c(=O)[nH]c12 (stereo not drawn),-4.84
10,Cc1ccc(-n2c(SCC(=O)Nc3ncc(Cl)cc3Cl)nc3ccccc32)cc1,-0.64
11,C=CCn1c(SCCOc2ccc(OC)cc2)nnc1C(NC(=O)c1ccc(OC)cc1)C(C)C (stereo not drawn),180 (active)
12,COc1ccc(C)cc1NC(=O)C(Sc1ccccc1)c1ccccc1 (stereo not drawn),-2.64
13,Cc1c(CCOC(=O)CC23CC4CC(CC(C)(C4)C2)C3)sc[n+]1Cc1ccc([N+](=O)[O-])cc1,-2.94
